MPTP inh = mitochondrial permeability transition pore inhibitors, primary screen, biochemical, isolated mouse mitochondria, absorbance | inhibition, % at 10 µM | Ca2+ swelling absorbance, 30 min | 360,000 tested, 1.4% active;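 active means inhibition of 50% or more, scaled per plate between neutral and stimulator controls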;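 further: 0% = DMSO wells given calcium and 100% = 1 mM EGTA wells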
ADAM10 inh = human ADAM10 inhibitors, primary screen, biochemical, QFRET, HTS; Disintegrin and metalloproteinase domain-containing protein 10 (Homo sapiens), O14672; recombinant ADAM10, EDANS/DABCYL FRET peptide cleavage, 3 h; inhibition, % at 7 µM; 370,000 tested, 0.62% active; AID 720582, 2013;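 active means inhibition above a per-campaign cutoff equal to the mean of compounds falling between control-based bounds plus 3 SD, cut at about 20% in these data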;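 further: 0% = DMSO wells while the 100% control is not disclosed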
GRIN3A LBD mod = binders of NR3A ligand-binding domain, primary screen, biophysical, differential scanning fluorimetry, uHTS; Glutamate receptor ionotropic, NMDA 3A (GRIN3A) ligand-binding domain; NR3A LBD differential scanning fluorimetry, Tm shift; 0% = protein alone, 100% = glycine-bound protein; Tm shift relative to glycine control, % at 25 µM; 340,000 tested, 2.5% active;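 active means melting temperature shift of at least 10% of the positive control shift, at one fixed dose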
SKN-1 block = suppressors of acrylamide-induced Pgst-4::GFP reporter in worms, primary screen, SKN-1 inhibitor project, whole organism, uHTS, GFP/RFP fluorescence ratio, strain VP596; 360,000 tested, 0.49% active; C. elegans VP596 Pgst-4::GFP/RFP ratio, 24 h; AID 624304, 2012; inhibition, % at 21.8 µM;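 active means interference check ratio from 0.5 to 1.5 plus GFP to RFP signal ratio inhibition reaching or exceeding a fixed threshold, cut at about 30% in these data, passing the limit was not always enough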
ADAM17 inh = ADAM17 inhibitors, primary screen, biochemical, QFRET; Disintegrin and metalloproteinase domain-containing protein 17 (Homo sapiens), P78536; recombinant ADAM17, EDANS/DABCYL FRET peptide cleavage; inhibition, % at 6.95 µM; 370,000 tested, 0.83% active;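 active means inhibition above the mean of compounds lying between control limits plus 3 SD, set per campaign, cut at about 8.5% in these data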;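 further: 0% = DMSO-only wells as the low control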
Target sequence (P78536 215-824 limits assumed): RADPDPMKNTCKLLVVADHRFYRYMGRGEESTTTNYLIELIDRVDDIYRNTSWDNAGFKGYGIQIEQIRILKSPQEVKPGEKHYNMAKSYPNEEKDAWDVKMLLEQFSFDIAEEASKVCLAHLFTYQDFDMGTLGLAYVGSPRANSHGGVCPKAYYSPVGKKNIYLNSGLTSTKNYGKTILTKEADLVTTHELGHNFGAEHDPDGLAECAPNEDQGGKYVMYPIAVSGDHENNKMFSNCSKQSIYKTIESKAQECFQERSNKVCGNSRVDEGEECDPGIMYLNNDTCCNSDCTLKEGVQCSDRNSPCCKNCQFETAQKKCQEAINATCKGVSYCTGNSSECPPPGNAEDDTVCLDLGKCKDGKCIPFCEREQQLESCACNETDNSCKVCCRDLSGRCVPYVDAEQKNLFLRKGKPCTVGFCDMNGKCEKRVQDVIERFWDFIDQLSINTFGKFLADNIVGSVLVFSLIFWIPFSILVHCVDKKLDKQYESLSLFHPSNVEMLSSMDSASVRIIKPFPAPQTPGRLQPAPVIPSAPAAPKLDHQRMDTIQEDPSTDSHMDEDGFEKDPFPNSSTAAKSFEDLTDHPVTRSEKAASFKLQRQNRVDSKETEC
MT1-MMP act inh = blockers of MT1-MMP proenzyme processing, primary screen, HT1080 RFP-PRO-GFP cells, GFP/RFP fluorescence; Matrix metalloproteinase-14 (Homo sapiens), P50281; 360,000 tested, 0.061% active; GFP/RFP ratio change, % at 20 µM; AID 651647, 2012; GFP/RFP ratio fluorescence, overnight; percent of plate control window, DMSO zero;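 active means GFP/RFP ratio change of at least 30% with cell ATP level not reduced by more than half and red fluorescence within 50% of control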
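Test system: HT1080 RFP-PRO-GFP cells; Benchmarks: DMSO and RFP-L50D-GFP cell wells; Timing: cells overnight before dosing, compound overnight, 37 °C, 5% CO2; Compound: one 20 µM compound dose with 1% DMSO; Read-out: GFP/RFP fluorescence ratio.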
Starred values were filed as active, the others as inactive; · = no result shown. This is a sample that favours compounds with a hit; in the whole collection about 4.7% have one here.

SMILES	MPTP inh	ADAM10 inh	GRIN3A LBD mod	SKN-1 block	ADAM17 inh	MT1-MMP act inh
Clc1ccc(-c2nnc(-c3ccccc3Cl)o2)cc1	0	3	4	62*	-3	1
CC1(C)CC(=O)C2=C(C1)NC1=C(C(=O)c3ccccc31)C2c1cccnc1 (centres undefined)	1	-2	-1	2	-2	1
CCOc1ccc(C(=O)Nc2cc(NC(=O)c3ccc(OCC)c(Cl)c3)cc(C(=O)O)c2)cc1Cl	0	1	23*	13	-2	2
Cc1cc(C)cc(NC(=O)Cn2nnc(C(=O)NCc3ccc(F)cc3)c2N)c1	2	-11	34*	4	1	2
O=C(c1ccccc1Cl)N1CCN(Cc2ccc3c(c2)OCO3)CC1	0	0	-2	5	-4	-1
O=C1C(=Cc2cn(-c3ccccc3)nc2-c2ccc(OCc3ccccc3)cc2)SC(=S)N1CCS(=O)(=O)O	2	29*	·	-3	5	-1
CC(C)c1ccc(NC(=O)NCc2cccnc2)cc1	0	13	-2	39*	-2	3
O=c1[nH]c2cc([N+](=O)[O-])ccc2c2ccc([N+](=O)[O-])cc12	0	-5	13*	12	0	0

Screening results (PubChem BioAssay)
